The text below walks through data of ChEMBL document CHEMBL3232887, “Propargyl-linked antifolates are dual inhibitors of Candida albicans and Candida glabrata” (J Med Chem, 2014).

Broadly, the IC50 is the point on the concentration scale where inhibition reaches its midpoint. As a reminder, the MIC is the lowest concentration that inhibits growth of the organism.

One data set concerns MCF10. In words: Cytotoxicity against human MCF10 cells. It is filed as cell-based.
The next data set concerns Nakaseomyces glabratus. Kind of data set: Antifungal activity against Candida glabrata NCCLS84 after 24 hrs by Alamar Blue assay. To be noted: NCCLS84, 24 h. (In general: Resazurin is reduced to fluorescent resorufin, in cell work by metabolically active cells.)
The target in data set [1] is T1, Dihydrofolate reductase (Candida albicans, UniProt P22906).
T1 sequence (P22906 whole entry): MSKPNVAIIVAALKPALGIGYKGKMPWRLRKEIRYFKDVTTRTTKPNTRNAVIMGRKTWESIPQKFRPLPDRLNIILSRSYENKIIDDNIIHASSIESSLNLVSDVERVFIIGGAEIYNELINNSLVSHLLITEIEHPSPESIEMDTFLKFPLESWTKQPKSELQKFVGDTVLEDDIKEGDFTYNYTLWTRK
In words: Inhibition of Candida albicans DHFR using dihydrofolate as substrate preincubated for 5 mins followed by substrate addition in presence of NADPH. The procedure, abridged: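 Consumption of NADPH followed at 340 nm for 1 min at 25 °C. Buffer: 20 mM TES pH 7.0, 50 mM KCl, 10 mM 2-mercaptoethanol, 0.5 mM EDTA, 1 mg/mL BSA. Saturating 100 μM NADPH and 100 μM dihydrofolate, limiting enzyme. Racemic inhibitor was added from DMSO stocks at under 2% DMSO final. Triplicate runs.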

The target in data set [2] is T2, Dihydrofolate reductase (Homo sapiens, UniProt P00374).
T2 sequence (P00374 whole entry): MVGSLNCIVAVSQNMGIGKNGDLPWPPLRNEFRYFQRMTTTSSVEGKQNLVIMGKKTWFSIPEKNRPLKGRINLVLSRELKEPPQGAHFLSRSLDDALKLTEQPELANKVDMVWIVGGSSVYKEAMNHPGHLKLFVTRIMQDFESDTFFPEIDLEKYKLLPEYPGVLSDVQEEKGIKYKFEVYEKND
In words: Inhibition of human DHFR using dihydrofolate as substrate preincubated for 5 mins followed by substrate addition in presence of NADPH. The procedure, abridged:
(§1)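 Racemic inhibitor from DMSO stock (<2% DMSO in assay) was preincubated 5 min with enzyme and 100 μM NADPH. NADPH consumption was followed at 340 nm for 1 min at 25 °C, in triplicate.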

In data set [3] the test system is Candida albicans. Kind of data set: Antifungal activity against Candida albicans NCCLS84 after 24 hrs by XTT assay. It is filed as functional. To be noted: SC5314, 24 h, in the assay text read “SC5314” for “NCCLS84”. A general note: Tetrazolium assays rely on reduction of a dye to a coloured formazan, in cell work by metabolically active cells.
A short description of data set [4]: Kinetic solubility of the compound in water after 30 mins by HPLC analysis in presence of 0.02% HPMC. It is filed as physicochemical. Conditions: water with 0.02% HPMC; read-out: Kinetic_solubility.
A short description of data set [5]: Selectivity ratio of IC50 for human DHFR to IC50 for Candida albicans DHFR.
A short description of data set [6]: Selectivity ratio of IC50 for human DHFR to IC50 for Candida glabrata DHFR.
Data set [7] in a line: Inhibition of Candida glabrata DHFR using dihydrofolate as substrate preincubated for 5 mins followed by substrate addition in presence of NADPH. More on the design: species or system Nakaseomyces glabratus. The method, boiled down: as §1
Data set [8] in a line: Kinetic solubility of the compound in water after 30 mins by HPLC analysis. Conditions: read-out: Kinetic_solubility. It counts as physicochemical.
The subject of data set [9] is Candida albicans. In words: Antifungal activity against Candida albicans after 24 hrs by assay in presence of 0.01% Triton X-100.
In data set [10] the test system is Candida albicans. In words: Antifungal activity against Candida albicans after 24 hrs by assay.
For data set [11], the system named is Candida albicans. In words: Antifungal activity against Candida albicans NCCLS84 at 100 ug/ml after 24 hrs by XTT assay. It counts as functional, organism-based.

In brackets after ≈: the same amount, converted by molar mass. Activity calls are given as the source filed them. The calls are words filed in the database; no cut-off is given here.

On to `CCc1nc(N)nc(N)c1C#CC(C)c1ccc(-c2ccc(C#N)cc2)cc1OC` (stereo unspecified), for which the half-maximal inhibitory concentration (IC50) in the data set with MCF10 worked out at 50000 nM.
`COc1cc(-c2ccccc2)ccc1C(C)C#Cc1c(C)nc(N)nc1N` (stereo unspecified): the figures for the IC50 in the data set with MCF10, on Dihydrofolate reductase [1] and on Dihydrofolate reductase [2] were 74000 nM, 20 nM and 340 nM, respectively. Moreover, the values for the MIC with Nakaseomyces glabratus and against Candida albicans [3] were 0.39 µg/mL (≈ 1.09 µM) and 1.6 µg/mL (≈ 4.46 µM), respectively. The solubility kinetic at 0.5 h in data set [4] worked out at 25 µg/mL.
Regarding `CCc1nc(N)nc(N)c1C#CC(C)c1ccc(-c2ccc(C)cc2)cc1OC` (stereo unspecified), the Ratio IC50 in [5] is 4; in data set [6] it was 9. Further, the MIC with Nakaseomyces glabratus stood at 1.6 µg/mL (≈ 4.14 µM); against Candida albicans [3], 3.1 µg/mL (≈ 8.02 µM). In addition, the 50% inhibitory concentration (IC50) at Dihydrofolate reductase [1] is 48 nM; at Dihydrofolate reductase [2], 208 nM; in data set [7] it was 22 nM.
Turning to `CCc1nc(N)nc(N)c1C#CC(C)c1cnc(-c2ccccc2)nc1` (stereo unspecified), in [8], the solubility kinetic at 0.5 h turned out to be 60 µg/mL (≈ 174 µM). The IC50 with MCF10 worked out at 216000 nM; in [7], 22 nM. For the same compound, the values for the minimal inhibitory concentration (MIC) in the data set on Nakaseomyces glabratus and in the data set on Candida albicans [3] were 0.78 µg/mL (≈ 2.26 µM) and 0.19 µg/mL (≈ 0.552 µM), respectively.
With `CCc1nc(N)nc(N)c1C#CC(C)c1ccc(-c2ccc(F)cc2)cc1OC` (stereo unspecified), the IC50 in the data set on MCF10 turned out to be 60000 nM; at Dihydrofolate reductase [1], 43 nM; on Dihydrofolate reductase [2], 148 nM. In addition, the minimum inhibitory concentration (MIC) against Nakaseomyces glabratus came out at 7.5 µg/mL (≈ 19.2 µM); in the data set on Candida albicans [3], 1.8 µg/mL (≈ 4.61 µM).
As for `CCc1nc(N)nc(N)c1C#CC(C)c1ccc(-c2ccc(C)cc2)nc1` (stereo unspecified), the solubility kinetic at 0.5 h in data set [8] came out at 15 µg/mL (≈ 42 µM). In the data set on Candida albicans [9], the outcome was Active. For the same compound, the minimum inhibitory concentration (MIC) in the data set with Nakaseomyces glabratus is 0.2 µg/mL (≈ 0.56 µM); against Candida albicans [3], 0.39 µg/mL (≈ 1.09 µM). For the same compound, in [7], the IC50 was determined as 27 nM.
Regarding `COc1cc(-c2ccccc2)cc(C(C)C#Cc2c(C)nc(N)nc2N)c1` (stereo unspecified), the 50% inhibitory concentration (IC50) in data set [7] came out at 7.3 nM. This compound registered an MIC against Candida albicans [3] of 23 µg/mL (≈ 64.2 µM).
In the case of `CCc1nc(N)nc(N)c1C#CC(C)c1ccc(-c2ccc(OC(N)=O)cc2)cc1OC` (stereo unspecified), the MIC entry in the data set on Candida albicans [10] was “inactive”.
Consider `CCc1nc(N)nc(N)c1C#CC(C)c1ccc(-c2ccccc2)cc1OC` (stereo unspecified), for which the values for the Ratio IC50 in [5] and in data set [6] were 4 and 6, respectively. The MIC was found to be 1.6 µg/mL (≈ 4.3 µM) in the data set with Nakaseomyces glabratus and 6.3 µg/mL (≈ 16.9 µM) in the data set on Candida albicans [3]. For the same compound, the IC50 was 49 nM on Dihydrofolate reductase [1], 172 nM on Dihydrofolate reductase [2] and 31 nM in [7].
With `COc1cc(C(C)C#Cc2c(C)nc(N)nc2N)ccc1-c1ccccc1` (stereo unspecified), in the data set on MCF10, it took 80000 nM to reach half-maximal inhibition (IC50). For the same compound, the MIC against Nakaseomyces glabratus turned out to be 0.78 µg/mL (≈ 2.18 µM); against Candida albicans [3], 6.25 µg/mL (≈ 17.4 µM).
As to `CCc1nc(N)nc(N)c1C#CC(C)c1ccc(-c2ccc(N(C)C)cc2)cc1OC` (stereo unspecified), the MIC entry in the data set on Candida albicans [10] was “inactive”.
In the case of `CCc1nc(N)nc(N)c1C#CC(C)c1ccc(-c2ccccc2)cc1` (stereo unspecified), the IC50 in the data set on MCF10 is 505000 nM; on Dihydrofolate reductase [1], 23 nM; at Dihydrofolate reductase [2] it was 174 nM; in [7] it was 6 nM. Further, the figures for the minimum inhibitory concentration (MIC) against Nakaseomyces glabratus and against Candida albicans [3] were 3.1 µg/mL (≈ 9.05 µM) and 7.5 µg/mL (≈ 21.9 µM), respectively.
For the compound `CCc1nc(N)nc(N)c1C#CC(C)c1cc(OC)cc(-c2ccncc2)c1` (stereo unspecified), the MIC with Candida albicans [9] came out at 6.25 µg/mL; in the data set with Nakaseomyces glabratus, 1.3 µg/mL (≈ 3.48 µM); in the data set on Candida albicans [3] it was 25 µg/mL (≈ 66.9 µM).
In the data set with MCF10, `CCc1nc(N)nc(N)c1C#CC(C)c1ccc(-c2ccc(O)cc2)cc1OC` (stereo unspecified) registered an IC50 of 148000 nM. Further, the outcome with Candida albicans [11] was inactive.
`CCc1nc(N)nc(N)c1C#CC(C)c1ccc(-c2ccccc2)nc1` (stereo unspecified): in data set [8], the solubility kinetic at 0.5 h came out at 20 µg/mL (≈ 58.2 µM). In addition, the IC50 in the data set with MCF10 was determined as 148000 nM; in data set [7], 23 nM. Also, the MIC in the data set on Nakaseomyces glabratus came out at 0.78 µg/mL (≈ 2.27 µM); against Candida albicans [3], 0.39 µg/mL (≈ 1.14 µM).
Regarding `CCc1nc(N)nc(N)c1C#CC(C)c1ccc(-c2ccncc2)cc1OC` (stereo unspecified), the IC50 with MCF10 came to 216000 nM; on Dihydrofolate reductase [1], 33 nM; at Dihydrofolate reductase [2], 127 nM; in data set [7], 19 nM. Also, the MIC against Nakaseomyces glabratus amounted to 0.78 µg/mL (≈ 2.09 µM); in the data set with Candida albicans [3], 25 µg/mL (≈ 66.9 µM).
Take `COc1cc(C(C)C#Cc2c(C)nc(N)nc2N)c(OC)cc1-c1ccccc1` (stereo unspecified): the minimum inhibitory concentration (MIC) with Nakaseomyces glabratus worked out at 1.6 µg/mL (≈ 4.12 µM); in the data set on Candida albicans [3], 3.1 µg/mL (≈ 7.98 µM). Moreover, the results for the IC50 (on Dihydrofolate reductase [1]; on Dihydrofolate reductase [2]; in data set [7]) were 36 nM, 314 nM and 8.2 nM, respectively.
Regarding `CCc1nc(N)nc(N)c1C#CC(C)c1ccc(-c2ccc(C(=O)OC)cc2)cc1OC` (stereo unspecified), in the data set with MCF10, 96000 nM corresponded to half-maximal inhibition (IC50).
